Calls of active or inactive are those of the source. The rule behind the calls is not given here.
Experiments:
[1] = biological target: T1, Transient receptor potential cation channel subfamily V member 1 (Rattus norvegicus, UniProt O35433); experiment: In vitro binding affinity towards Rat Vanilloid receptor 1 (VR1) by [3H]RTX displacement.
How it was run: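 Rat VR1 stably expressed in tet-off CHO cells; cells grown without antibiotic for 48 h, trypsin-harvested, pelleted and stored at -20 °C. About 5×10^5 cells incubated with 50-100 pM [3H]RTX plus competitor in DPBS (Ca2+/Mg2+) with 0.25 mg/mL BSA, 60 min at 37 °C. Nonspecific binding taken with 100 nM unlabeled RTX.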

[2] = biological target: T1, Transient receptor potential cation channel subfamily V member 1; experiment: (§1) In vitro [Ca2+] influx relative to capsaicin by Rat Vanilloid receptor (VR1) expressing CHO cells; assay type: functional, cell-based
[3] = biological target: T1, Transient receptor potential cation channel subfamily V member 1; experiment: In vitro binding to Rat Vanilloid receptor 1 (VR1) expressing CHO cells compared to capsaicin; assay type: cell-based
How it was run: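 Tet-off CHO cells stably expressing rat VR1, induced by 48 h culture without tetracycline, harvested with trypsin/EDTA, pelleted and stored at -20 °C. About 5×10^5 cells per tube incubated 60 min at 37 °C with 50-100 pM [3H]RTX, a range of competitor concentrations and 0.25 mg/mL BSA in DPBS with Ca2+/Mg2+. Nonspecific binding measured with 100 nM unlabeled RTX. α-glycoprotein added after incubation, membranes pelleted, scintillation counting. Ki from Hill fit; at least three experiments.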

[4] = biological target: T1, Transient receptor potential cation channel subfamily V member 1; experiment: Inhibition of capsaicin-induced [Ca2+] uptake by Rat Vanilloid receptor 1 (VR1) expressing CHO cells; assay type: cell-based
[5] = biological target: Transient receptor potential cation channel subfamily V member 1 (Rattus norvegicus) (UniProt O35433); experiment: Inhibition of capsaicin-induced [Ca2+] uptake by Rat Vanilloid receptor 1 (VR1) expressing CHO cells (ineffective); assay type: functional, cell-based
Chain of Transient receptor potential cation channel subfamily V member 1 (Rattus norvegicus) (O35433 whole entry): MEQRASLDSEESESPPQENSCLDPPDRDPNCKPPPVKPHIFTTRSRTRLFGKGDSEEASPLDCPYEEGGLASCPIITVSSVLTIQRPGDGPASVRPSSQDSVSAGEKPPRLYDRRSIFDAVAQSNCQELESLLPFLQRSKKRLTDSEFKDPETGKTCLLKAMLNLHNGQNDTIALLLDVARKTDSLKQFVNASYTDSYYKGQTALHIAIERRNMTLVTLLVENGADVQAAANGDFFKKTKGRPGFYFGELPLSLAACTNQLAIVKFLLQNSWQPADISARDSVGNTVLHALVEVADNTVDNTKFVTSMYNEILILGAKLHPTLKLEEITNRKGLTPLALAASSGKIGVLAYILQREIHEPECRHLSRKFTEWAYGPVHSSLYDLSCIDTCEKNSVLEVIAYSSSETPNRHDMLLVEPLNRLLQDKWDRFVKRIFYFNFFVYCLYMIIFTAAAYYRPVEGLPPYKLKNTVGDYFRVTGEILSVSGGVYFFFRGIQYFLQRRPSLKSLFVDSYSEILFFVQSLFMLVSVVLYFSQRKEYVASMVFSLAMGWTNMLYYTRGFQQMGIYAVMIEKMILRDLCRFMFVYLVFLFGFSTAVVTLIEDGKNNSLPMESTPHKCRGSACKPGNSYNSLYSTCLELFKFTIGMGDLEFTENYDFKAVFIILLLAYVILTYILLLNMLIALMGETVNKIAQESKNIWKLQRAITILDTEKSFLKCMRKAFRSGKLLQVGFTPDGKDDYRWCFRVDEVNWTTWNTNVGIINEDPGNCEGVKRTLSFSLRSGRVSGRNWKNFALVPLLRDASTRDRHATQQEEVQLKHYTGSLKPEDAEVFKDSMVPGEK

[6] = biological target: Transient receptor potential cation channel subfamily V member 1 (Rattus norvegicus) (UniProt O35433); settings: CHO
[7] = biological target: Transient receptor potential cation channel subfamily V member 1 (Rattus norvegicus) (UniProt O35433); experiment: as §1; assay type: functional, cell-based; settings: concentration not given here
[8] = biological target: Transient receptor potential cation channel subfamily V member 1 (Rattus norvegicus) (UniProt O35433); experiment: Displacement of [3H]RTX binding to Rat Vanilloid receptor 1 (VR1) at 10 uM

T1 sequence (O35433 whole entry): as above

Compound | Ki [1] | EC50 [2] | further results
COc1cc(C/N=C(\S)NCC(COC(=O)c2ccccc2)Cc2ccc(C(C)(C)C)cc2)ccc1NS(C)(=O)=O (stereo unspecified) | 77.2 nM | 252 nM | 
C=C(C)[C@]12C[C@@H](C)[C@@]34O[C@](Cc5ccccc5)(O[C@@H]1[C@@H]3C=C(COC(=O)Cc1ccc(O)c(OC)c1)C[C@]1(O)C(=O)C(C)=C[C@@H]41)O2 [RESINIFERATOXIN] |  |  | Ki [3]: 0.13 nM
Cc1ccc(CC(CNC(=S)NCc2ccc(NS(C)(=O)=O)cc2)COC(=O)C(C)(C)C)cc1C (stereo unspecified) | 29.3 nM |  | Ki [4]: 67 nM
CCCS(=O)(=O)Nc1ccc(C/N=C(\S)NCC(COC(=O)C(C)(C)C)Cc2ccc(C)c(C)c2)cc1 (stereo unspecified) | 313 nM |  | Ki [4]: 940 nM
Cc1ccc(CC(CN/C(S)=N/Cc2ccc(NS(C)(=O)=O)cc2)COC(=O)c2ccccc2)cc1C (stereo unspecified) |  | 1730 nM | 
COc1cc(C/N=C(\S)NCC(COC(=O)C(C)(C)C)Cc2ccc(C)c(C)c2)ccc1NS(C)(=O)=O (stereo unspecified) | 49 nM | 22 nM | 
COc1cc(CNC(=S)NCC(COC(=O)C(C)(C)C)Cc2ccc(C)c(C)c2)ccc1O (stereo unspecified) |  | 1.97 nM | NE [5]: inactive
Oc1cc2c(cc1O)CN(C(=S)NCCc1ccc(Cl)cc1)CCC2 |  |  | NE [6]: inactive
Cc1ccc(CC(CN/C(S)=N/Cc2ccc(NS(C)(=O)=O)cc2)COC(=O)C(C)(C)C)cc1C (stereo unspecified) |  |  | inhibition [7]: 7%
Cc1ccc(CC(CNC(=S)NCc2ccc(NC(=O)C(C)C)cc2)COC(=O)C(C)(C)C)cc1C (stereo unspecified) | 2600 nM | 1140 nM | 
Cc1ccc(CC(CNC(=S)NCc2ccc(CNS(C)(=O)=O)cc2)COC(=O)C(C)(C)C)cc1C (stereo unspecified) | 3000 nM | 1700 nM | 
CCS(=O)(=O)Nc1ccc(C/N=C(\S)NCC(COC(=O)C(C)(C)C)Cc2ccc(C)c(C)c2)cc1 (stereo unspecified) | 108 nM |  | Ki [4]: 309 nM
Cc1ccc(CC(CN/C(S)=N/Cc2ccc(NS(=O)(=O)C(C)C)cc2)COC(=O)C(C)(C)C)cc1C (stereo unspecified) | 227 nM | 790 nM | 
Cc1ccc(CC(CNC(=S)NCc2ccc(NS(C)(=O)=O)c(F)c2)COC(=O)C(C)(C)C)cc1C (stereo unspecified) | 54 nM |  | Ki [4]: 7.8 nM
COc1cc(CNC(=S)NCC(COC(=O)C(C)(C)C)Cc2ccc(C(C)(C)C)cc2)ccc1O (stereo unspecified) |  | 2.83 nM | NE [5]: inactive
CC(C)(C)C(=O)OCC(C/N=C(\S)NCc1ccc(NS(C)(=O)=O)cc1)Cc1ccc(C(C)(C)C)cc1 (stereo unspecified) | 64 nM |  | Ki [4]: 86 nM
CC(=O)Nc1ccc(CNC(=S)NCC(COC(=O)C(C)(C)C)Cc2ccc(C)c(C)c2)cc1 (stereo unspecified) | 1700 nM | 450 nM | 
CC(C)(C)c1ccc(CC(CNC(=S)NCc2ccc(NS(C)(=O)=O)cc2)COC(=O)c2ccccc2)cc1 (stereo unspecified) | 239 nM | 2790 nM | 
COc1cc(CNC(=S)NCC(COC(=O)c2ccccc2)Cc2ccc(C)c(C)c2)ccc1NS(C)(=O)=O (stereo unspecified) | 148 nM | 166 nM | 
COc1cc(CNC(=O)CCCC/C=C/C(C)C)ccc1O |  |  | NE [5]: inactive
Cc1ccc(CC(CN/C(S)=N/Cc2cccc(NS(C)(=O)=O)c2)COC(=O)C(C)(C)C)cc1C (stereo unspecified) | 355 nM | 990 nM | 
Cc1ccc(CC(CN/C(S)=N/Cc2ccc(NS(=O)(=O)c3ccccc3)cc2)COC(=O)C(C)(C)C)cc1C (stereo unspecified) | 2500 nM |  | NE [5]: inactive
Cc1ccc(CC(CN/C(S)=N/Cc2ccc(NS(=O)(=O)C(F)(F)F)cc2)COC(=O)C(C)(C)C)cc1C (stereo unspecified) |  |  | inhibition [8]: 15.5%; NE [5]: inactive

Reference: ChEMBL document CHEMBL1145839, “N-(3-acyloxy-2-benzylpropyl)-N'-[4-(methylsulfonylamino)benzyl]thiourea analogues: novel potent and high affinity antagonists and partial antagonists of the vanilloid receptor” (J Med Chem, 2003)
